Measurements taken from ChEMBL document CHEMBL1141374 (J Med Chem, 2007).

How the values were obtained:
Settings in all cases: Homo sapiens
[1] = system: SK-MEL-28; assay: Growth inhibition in SK-MEL-28 cells; format: functional
[2] = system: BT-549; assay: Growth inhibition in BT549 cells; format: functional
[3] = system: MDA-MB-435; assay: Growth inhibition in MDA-MB-435 cells; format: functional
[4] = system: MCF7; assay: Growth inhibition in MCF7 cells; format: functional
[5] = system: RXF 393; assay: Growth inhibition in RXF393 cells; format: functional
[6] = system: EKVX; assay: Growth inhibition in EKVX cells; format: functional
[7] = system: OVCAR-8; assay: Growth inhibition in OVCAR8 cells; format: functional
[8] = system: TK-10; assay: Growth inhibition in TK10 cells; format: functional
[9] = system: A498; assay: Growth inhibition in A498 cells; format: functional
[10] = system: NCI-H226; assay: Growth inhibition in NCI-H226 cells; format: functional
[11] = system: SK-MEL-5; assay: Growth inhibition in SK-MEL-5 cells; format: functional
[12] = system: NCI-H460; assay: Growth inhibition in NCI-H460 cells; format: functional
[13] = system: SW-620; assay: Growth inhibition in SW620 cells; format: functional
[14] = Growth inhibition in HCC116 cells; format: functional
[15] = system: K562; assay: Growth inhibition in K562 cells; format: functional
[16] = system: 786-0; assay: Growth inhibition in 786-0 cells; format: functional
[17] = system: DU-145; assay: Growth inhibition in DU145 cells; format: functional
[18] = system: SF-295; assay: Growth inhibition in SF295 cells; format: functional
[19] = system: HCT-116; assay: Cytotoxicity against HCT116 cell line; format: cell-based
How it was run: (§1)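 Log-phase cells were diluted to 20 000–30 000 cells/mL, seeded, and left to attach overnight. They were then exposed to compounds at 10^–5–10^–12 M for 72 h at 37 °C in 5% CO2. Viable cells were measured by MTT, with absorbance read at 595 nm. Each compound ran in triplicate in at least three independent assays. IC50 came from nonlinear regression, and average values were reported.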

[20] = system: HOP-62; assay: Growth inhibition in HOP62 cells; format: functional
[21] = system: KM12; assay: Growth inhibition in KM12 cells; format: functional
[22] = system: CCRF-CEM; assay: Growth inhibition in CCRF-CEM cells; format: functional
[23] = system: HeLa; assay: Cytotoxicity against HeLa cell line; format: cell-based; how it was run: as §1
[24] = system: OVCAR-5; assay: Growth inhibition in OVCAR5 cells; format: functional
[25] = Cytotoxicity against KB-3-1 cell line; format: cell-based; how it was run: as §1
[26] = system: OVCAR-4; assay: Growth inhibition in OVCAR4 cells; format: functional
[27] = system: SN12C; assay: Growth inhibition in SN12C cells; format: functional
[28] = system: SF-539; assay: Growth inhibition in SF539 cells; format: functional
[29] = system: SK-OV-3; assay: Growth inhibition in SKOV3 cells; format: functional
[30] = system: COLO 205; assay: Growth inhibition in COLO205 cells; format: functional
[31] = system: M14; assay: Growth inhibition in M14 cells; format: functional
[32] = system: SNB-75; assay: Growth inhibition in SNB75 cells; format: functional
[33] = Growth inhibition in HS 578T cells; format: functional
[34] = system: NCI-H322M; assay: Growth inhibition in NCI-H322M cells; format: functional
[35] = system: UACC-257; assay: Growth inhibition in UACC257 cells; format: functional
[36] = system: HL-60; assay: Growth inhibition in HL60 cells; format: functional
[37] = system: A549; assay: Growth inhibition in A549 cells; format: functional
[38] = system: ZR-75-1; assay: Cytotoxicity against ZR-75-1 cell line; format: cell-based; how it was run: as §1
[39] = system: UACC-62; assay: Growth inhibition in UACC62 cells; format: functional
[40] = system: HCC 2998; assay: Growth inhibition in HCC2998 cells; format: functional
[41] = Growth inhibition in MDA-MB-231/ATCC cells; format: functional
[42] = system: ACHN; assay: Growth inhibition in ACHN cells; format: functional
[43] = Cytotoxicity against P-glycoprotein-overexpressing KB-V1 cell line; format: cell-based; how it was run: as §1
[44] = system: NCI-H23; assay: Growth inhibition in NCI-H23 cells; format: functional
[45] = system: SNB-19; assay: Growth inhibition in SNB19 cells; format: functional
[46] = system: OVCAR-3; assay: Growth inhibition in OVCAR-3 cells; format: functional
[47] = system: NCI/ADR-RES; assay: Growth inhibition in NCI/ADR-RES cells; format: functional
[48] = system: HOP-92; assay: Growth inhibition in HOP92 cells; format: functional
[49] = system: LOX IMVI; assay: Growth inhibition in LOX IMVI cells; format: functional
[50] = system: HT-29; assay: Growth inhibition in HT29 cells; format: functional
[51] = system: PC-3; assay: Growth inhibition in PC3 cells; format: functional
[52] = Growth inhibition in HCC15 cells; format: functional
[53] = system: SF-268; assay: Growth inhibition in SF268 cells; format: functional
[54] = system: CAKI-1; assay: Growth inhibition in CAK1-1 cells; format: functional
[55] = system: U-251; assay: Growth inhibition in U251cells; format: functional

GI50 [1]: 9.55 µM | GI50 [2]: 9.77 µM | GI50 [3]: 0.234 µM | GI50 [4]: 1.7 µM | GI50 [7]: 4.79 µM | GI50 [10]: 5.25 µM | GI50 [11]: 2.4 µM | GI50 [12]: 3.39 µM | GI50 [13]: 2.75 µM | GI50 [15]: 0.631 µM | GI50 [16]: 2.51 µM | GI50 [17]: 2.95 µM | GI50 [22]: 1.86 µM | GI50 [24]: 3.8 µM | GI50 [26]: 5.5 µM | GI50 [29]: 6.46 µM | GI50 [30]: 3.47 µM | GI50 [34]: 5.62 µM | GI50 [36]: 4.07 µM | GI50 [37]: 8.32 µM | GI50 [40]: 0.295 µM | GI50 [42]: 4.47 µM | GI50 [44]: 3.16 µM | GI50 [46]: 1.74 µM | GI50 [50]: 2.14 µM | GI50 [51]: 4.9 µM | GI50 [55]: 4.37 µM
SMILES: COc1ccc(-n2cnnc2-c2cc(OC)c(OC)c(OC)c2)cc1
GI50 [5]: 1.58 µM | GI50 [6]: 37.2 µM | GI50 [8]: 9.77 µM | GI50 [9]: 3.8 µM | GI50 [14]: 3.02 µM | GI50 [18]: 1.29 µM | IC50 [19]: 0.23 µM | GI50 [20]: 2.09 µM | GI50 [21]: 2.14 µM | IC50 [23]: 0.29 µM | IC50 [25]: 0.373 µM | GI50 [27]: 4.07 µM | GI50 [28]: 4.07 µM | GI50 [31]: 1.95 µM | GI50 [32]: 2.34 µM | GI50 [33]: 2.95 µM | GI50 [35]: 3.98 µM | IC50 [38]: 0.522 µM | GI50 [39]: 3.24 µM | GI50 [41]: 3.16 µM | IC50 [43]: 0.907 µM | GI50 [45]: 5.25 µM | GI50 [47]: 1.78 µM | GI50 [48]: > 100 µM | GI50 [49]: 4.37 µM | GI50 [52]: 1.7 µM | GI50 [53]: 5.89 µM | GI50 [54]: 2.57 µM
